What was measured:
[1] = biological target: T1, NADPH oxidase 4 (Homo sapiens, UniProt Q9NPH5); assay: Inhibition of full length human NOX4 transfected in COS 22 cells assessed as inhibition of ROS generation by measuring H2O2 production by fluorescence assay; details: read-out: IC50
T1 sequence (Q9NPH5 whole entry): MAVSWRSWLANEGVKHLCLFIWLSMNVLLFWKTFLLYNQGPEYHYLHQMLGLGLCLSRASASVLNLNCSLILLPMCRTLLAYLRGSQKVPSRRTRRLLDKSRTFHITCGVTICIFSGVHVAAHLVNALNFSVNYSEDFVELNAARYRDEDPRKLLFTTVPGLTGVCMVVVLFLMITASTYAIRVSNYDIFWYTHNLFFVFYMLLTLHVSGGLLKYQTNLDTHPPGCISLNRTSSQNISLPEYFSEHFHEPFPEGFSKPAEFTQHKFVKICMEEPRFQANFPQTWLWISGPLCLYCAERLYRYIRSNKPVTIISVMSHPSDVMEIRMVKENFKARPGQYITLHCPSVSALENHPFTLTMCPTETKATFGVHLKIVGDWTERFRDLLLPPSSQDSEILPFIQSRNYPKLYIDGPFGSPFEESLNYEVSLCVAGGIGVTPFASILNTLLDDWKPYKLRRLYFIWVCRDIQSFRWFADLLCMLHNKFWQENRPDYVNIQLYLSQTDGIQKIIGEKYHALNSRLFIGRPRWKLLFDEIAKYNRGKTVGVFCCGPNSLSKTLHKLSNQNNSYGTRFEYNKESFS

[2] = biological target: T2, NADPH oxidase 2 (Homo sapiens, UniProt P04839); assay: Inhibition of full length human NOX2 transfected in COS 22 cells assessed as inhibition of Phorbol 12-myristate 13-acetate-stimulated ROS generation by chemiluminescence assay; assay type: cell-based; details: read-out: IC50
T2 sequence (P04839 whole entry): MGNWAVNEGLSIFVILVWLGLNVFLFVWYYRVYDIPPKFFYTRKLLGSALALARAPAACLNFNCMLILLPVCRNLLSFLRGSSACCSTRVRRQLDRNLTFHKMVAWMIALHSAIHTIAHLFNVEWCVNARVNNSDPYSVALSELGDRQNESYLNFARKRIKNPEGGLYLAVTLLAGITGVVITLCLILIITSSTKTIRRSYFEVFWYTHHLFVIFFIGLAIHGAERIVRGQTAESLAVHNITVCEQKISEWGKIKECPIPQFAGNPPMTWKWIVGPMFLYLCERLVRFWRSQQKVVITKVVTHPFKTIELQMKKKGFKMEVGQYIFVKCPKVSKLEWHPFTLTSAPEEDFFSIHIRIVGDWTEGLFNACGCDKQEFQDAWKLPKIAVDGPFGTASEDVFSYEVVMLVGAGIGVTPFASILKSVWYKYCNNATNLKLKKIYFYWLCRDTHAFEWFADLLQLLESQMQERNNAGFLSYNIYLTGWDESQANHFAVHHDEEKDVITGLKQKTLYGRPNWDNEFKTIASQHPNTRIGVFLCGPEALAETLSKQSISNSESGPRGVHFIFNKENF
Summary of the method: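 COS-Nox2 (COS-7 stably expressing human p22phox, Nox2, p47phox, p67phox) plated in OPTIMEM at 2.5 x 10³ cells/well; 10 min at 37 °C in PBS with L-012, then stimulated with 5 µM PMA; luminescence followed over time; superoxide specificity checked with SOD 150 U/mL. IC50 by three-parameter non-linear fit, Hill slope 1, top/bottom fixed 100/0.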

`C=C(C)C[C@@H]1N[C@H]2CC(C)(C)[C@@H]1c1c(Br)cccc12` (racemic) showed an IC50 [1] of over 100 µM and an IC50 [2] of 46 µM.

Reference: ChEMBL document CHEMBL3390837, “Bridged tetrahydroisoquinolines as selective NADPH oxidase 2 (Nox2) inhibitors” (Medchemcomm, 2013)
